Measured values published in ChEMBL document CHEMBL3872252, “New bithiazolyl hydrazones: Novel synthesis, characterization and antitubercular evaluation” (Bioorg Med Chem Lett, 2017).
≈ marks a conversion by molar mass, not a printed value.

What was measured:
[1] = Antitubercular activity against Mycobacterium tuberculosis H37Ra ATCC 25177 dormant stage infected in human THP1 cells measured on day 12 by nitrate reductase assay; assay type: functional, THP-1; conditions: ATCC 25177, 288 h
[2] = Antitubercular activity against Mycobacterium tuberculosis H37Ra ATCC 25177 active stage infected in human THP1 cells measured on day 8 by nitrate reductase assay; assay type: functional, THP-1; conditions: ATCC 25177, 192 h
[3] = Antitubercular activity against Mycobacterium tuberculosis H37Ra ATCC 25177 active stage measured on day 8 by XTT reduction menadione based two-fold dilution assay; assay type: functional; conditions: ATCC 25177, 192 h
Summary of the method: (§1)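 M. tuberculosis H37Ra ATCC 25177 was exposed to 0.7–100 μg/mL in two-fold steps (0.7, 1.5, 3.1 … 100). Active stage was read after 8 days and dormant stage after 12 days of incubation. Inhibition was read by XTT reduction menadione assay (XRMA), absorbance 470 nm. MIC90 is the concentration giving ≥90% inhibition (µg/mL).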

[4] = Antitubercular activity against Mycobacterium tuberculosis H37Ra ATCC 25177 dormant stage measured on day 12 by XTT reduction menadione based two-fold dilution assay; assay type: functional; conditions: ATCC 25177, 288 h; summary of the method: as §1
[5] = Antitubercular activity against Mycobacterium bovis BCG ATCC 35743 active stage measured on day 8 by nitrate reductase based two-fold dilution assay; assay type: functional, Mycobacterium bovis BCG str. ATCC 35743; conditions: Mycobacterium tuberculosis variant bovis BCG, ATCC 35743, 192 h
[6] = Antitubercular activity against Mycobacterium bovis BCG ATCC 35743 dormant stage measured on day 12 by nitrate reductase based two-fold dilution assay; assay type: functional, Mycobacterium bovis BCG str. ATCC 35743; conditions: Mycobacterium tuberculosis variant bovis BCG, ATCC 35743, 288 h
[7] = Cytotoxicity against human THP1 cells by MTT assay; assay type: toxicity, cell-based, THP-1
[8] = Cytotoxicity against human MCF7 cells by MTT assay; assay type: toxicity, cell-based
[9] = Cytotoxicity against human HCT116 cells by MTT assay; assay type: toxicity, cell-based, HCT-116
[10] = Selectivity index, ratio of GI50 for human HCT116 cells to MIC90 for Mycobacterium tuberculosis H37Ra ATCC 25177 active stage; assay type: toxicity, cell-based, HCT-116; conditions: read-out: Selectivity Index
Summary of the method: (§2)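 Cytotoxicity was measured on human MCF-7, HCT116 and THP-1 cells by MTT assay, with paclitaxel as reference. GI50 is the concentration inhibiting 50% of cell growth. The selectivity index is GI50 for the given cell line divided by MIC90 for the given mycobacterial strain and stage.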

[11] = Selectivity index, ratio of GI50 for human HCT116 cells to MIC90 for Mycobacterium tuberculosis H37Ra ATCC 25177 dormant stage; assay type: toxicity, cell-based, HCT-116; conditions: read-out: Selectivity Index
Summary of the method: (§3)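 Cytotoxicity was measured on human MCF-7, HCT116 and THP-1 cells by MTT assay, with paclitaxel as reference. The selectivity index is GI50 for the given cell line divided by MIC90 for the given mycobacterial strain and stage.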

[12] = Selectivity index, ratio of GI50 for human HCT116 cells to MIC90 for Mycobacterium bovis BCG ATCC 35743 active stage; assay type: toxicity, cell-based, HCT-116; conditions: read-out: Selectivity Index; summary of the method: as §2
[13] = Selectivity index, ratio of GI50 for human HCT116 cells to MIC90 for Mycobacterium bovis BCG ATCC 35743 dormant stage; assay type: toxicity, cell-based, HCT-116; conditions: read-out: Selectivity Index; summary of the method: as §3
[14] = Selectivity index, ratio of GI50 for human THP1 cells to MIC90 for Mycobacterium tuberculosis H37Ra ATCC 25177 dormant stage; assay type: toxicity, cell-based, THP-1; conditions: read-out: Selectivity Index; summary of the method: as §3
[15] = tested on: Escherichia coli; assay: Antibacterial activity against Escherichia coli; assay type: functional
[16] = tested on: Pseudomonas aeruginosa; assay: Antibacterial activity against Pseudomonas aeruginosa; assay type: functional
[17] = tested on: Staphylococcus aureus; assay: Antibacterial activity against Staphylococcus aureus; assay type: functional
[18] = tested on: Bacillus subtilis; assay: Antibacterial activity against Bacillus subtilis; assay type: functional
[19] = tested on: Escherichia coli; assay: Growth inhibition of Escherichia coli at 30 ug/ml; assay type: functional; conditions: read-out: GI
[20] = tested on: Escherichia coli; assay: Growth inhibition of Escherichia coli at 10 ug/ml; assay type: functional; conditions: read-out: GI
[21] = tested on: Escherichia coli; assay: Growth inhibition of Escherichia coli at 3 ug/ml; assay type: functional; conditions: read-out: GI
Summary of the method: (§4)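 Screened against Gram-negative E. coli and P. aeruginosa and Gram-positive S. aureus and B. subtilis. Compound was tested at 3 µg/ml, and the read-out is percent growth inhibition.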

[22] = tested on: Pseudomonas aeruginosa; assay: Growth inhibition of Pseudomonas aeruginosa at 30 ug/ml; assay type: functional; conditions: read-out: GI
[23] = tested on: Pseudomonas aeruginosa; assay: Growth inhibition of Pseudomonas aeruginosa at 10 ug/ml; assay type: functional; conditions: read-out: GI
[24] = tested on: Pseudomonas aeruginosa; assay: Growth inhibition of Pseudomonas aeruginosa at 3 ug/ml; assay type: functional; conditions: read-out: GI; summary of the method: as §4
[25] = tested on: Staphylococcus aureus; assay: Growth inhibition of Staphylococcus aureus at 30 ug/ml; assay type: functional; conditions: read-out: GI
[26] = tested on: Staphylococcus aureus; assay: Growth inhibition of Staphylococcus aureus at 10 ug/ml; assay type: functional; conditions: read-out: GI
[27] = tested on: Staphylococcus aureus; assay: Growth inhibition of Staphylococcus aureus at 3 ug/ml; assay type: functional; conditions: read-out: GI; summary of the method: as §4
[28] = tested on: Bacillus subtilis; assay: Growth inhibition of Bacillus subtilis at 30 ug/ml; assay type: functional; conditions: read-out: GI
[29] = tested on: Bacillus subtilis; assay: Growth inhibition of Bacillus subtilis at 10 ug/ml; assay type: functional; conditions: read-out: GI
[30] = tested on: Bacillus subtilis; assay: Growth inhibition of Bacillus subtilis at 3 ug/ml; assay type: functional; conditions: read-out: GI; summary of the method: as §4

Q: With `C/C(=N\Nc1nc(-c2ccc(Br)cc2)cs1)c1sc(-c2ccccc2)nc1C` as the compound, how does the MIC90 [1] read?
A: Its MIC90 is > 100 µg/mL.

Q: What about the MIC90 [2] of the same compound?
A: The MIC90 was > 100 µg/mL.

Q: What about the IC50 [3] of the same compound?
A: The IC50 was 0.18 µg/mL (≈ 0.383 µM).

Q: And the MIC90 [3]?
A: Its MIC90 is > 100 µg/mL.

Q: What about the IC50 [4] of the same compound?
A: Its IC50 is 0.14 µg/mL (≈ 0.298 µM).

Q: What about the MIC90 [4] of the same compound?
A: Its MIC90 is 57.7 µg/mL (≈ 123 µM).

Q: And the IC50 [5]?
A: The IC50 was > 100 µg/mL.

Q: What about the MIC90 [5] of the same compound?
A: The MIC90 was > 100 µg/mL.

Q: And the IC50 [6]?
A: The IC50 was > 100 µg/mL.

Q: And the MIC90 [6]?
A: Its MIC90 is > 100 µg/mL.

Q: And the GI50 ([7]; THP1 cells)?
A: Its GI50 is 48.9 µg/mL (≈ 104 µM).

Q: What about the GI90 ([7]; thp-1) of the same compound?
A: Its GI90 is > 100 µg/mL.

Q: And the GI50 ([8]; MCF7 cells)?
A: Its GI50 is 26.3 µg/mL (≈ 56.1 µM).

Q: What about the GI90 ([8]; mcf7) of the same compound?
A: Its GI90 is > 100 µg/mL.

Q: What about the GI50 ([9]; HCT116 cells) of the same compound?
A: The GI50 was 55.6 µg/mL (≈ 118 µM).

Q: What about the GI90 ([9]; hct-116) of the same compound?
A: Its GI90 is > 100 µg/mL.

Q: What about the selectivity ratio [10] of the same compound?
A: Its selectivity ratio is 1.

Q: And the selectivity ratio [11]?
A: Its selectivity ratio is 1.

Q: And the selectivity ratio [12]?
A: Its selectivity ratio is 1.

Q: What about the selectivity ratio [13] of the same compound?
A: The selectivity ratio was 1.

Q: And the selectivity ratio [14]?
A: Its selectivity ratio is 1.

Q: And the IC50 [15]?
A: The IC50 was 0.475 µg/mL (≈ 1.01 µM).

Q: And the MIC [15]?
A: The MIC was 1.14 µg/mL (≈ 2.43 µM).

Q: And the IC50 [16]?
A: The IC50 was 0.416 µg/mL (≈ 0.886 µM).

Q: And the MIC [16]?
A: The MIC was 1.05 µg/mL (≈ 2.24 µM).

Q: And the IC50 [17]?
A: Its IC50 is 0.453 µg/mL (≈ 0.965 µM).

Q: What about the MIC [17] of the same compound?
A: Its MIC is 1.84 µg/mL (≈ 3.92 µM).

Q: What about the IC50 [18] of the same compound?
A: Its IC50 is 0.526 µg/mL (≈ 1.12 µM).

Q: And the MIC [18]?
A: Its MIC is 1.95 µg/mL (≈ 4.15 µM).

Q: And the inhibition of growth at 30 µg/mL [19]?
A: Its inhibition of growth at 30 µg/mL is 96.7%.

Q: And the inhibition of growth at 10 µg/mL [20]?
A: The inhibition of growth at 10 µg/mL was 94.4%.

Q: What about the inhibition of growth at 3 µg/mL [21] of the same compound?
A: The inhibition of growth at 3 µg/mL was 93%.

Q: And the inhibition of growth at 30 µg/mL [22]?
A: Its inhibition of growth at 30 µg/mL is 98.4%.

Q: What about the inhibition of growth at 10 µg/mL [23] of the same compound?
A: The inhibition of growth at 10 µg/mL was 95.8%.

Q: What about the inhibition of growth at 3 µg/mL [24] of the same compound?
A: Its inhibition of growth at 3 µg/mL is 94.3%.

Q: And the inhibition of growth at 30 µg/mL [25]?
A: The inhibition of growth at 30 µg/mL was 96.8%.

Q: What about the inhibition of growth at 10 µg/mL [26] of the same compound?
A: The inhibition of growth at 10 µg/mL was 94.3%.

Q: And the inhibition of growth at 3 µg/mL [27]?
A: The inhibition of growth at 3 µg/mL was 92.8%.

Q: And the inhibition of growth at 30 µg/mL [28]?
A: The inhibition of growth at 30 µg/mL was 96.5%.

Q: What about the inhibition of growth at 10 µg/mL [29] of the same compound?
A: Its inhibition of growth at 10 µg/mL is 93.8%.

Q: What about the inhibition of growth at 3 µg/mL [30] of the same compound?
A: Its inhibition of growth at 3 µg/mL is 92.3%.
